Compound activity as filed in PubChem BioAssay.
Only some compounds are listed: those with a hit (about 1.9% of all), similar ones and a draw of the others.
bCat nuc transl – modulators of beta-catenin nuclear translocation, primary screen, imaging, HeLa cells, immunofluorescence, high-content. nuclear translocation activity, % at 5 µM. 190,000 compounds, 0.3% hits. AID 1665, 2009;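 active means nuclear translocation activity above 50% at 5 µM, with a well cell count of 50 or more; inconclusive means wells under 50 cells across six images, flagged as toxic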;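 further: per-cell ratio of nuclear to cytoplasmic median beta-catenin stain intensity; plate controls were DMSO negative control for no effect and GSK-3 inhibitor IX positive control for full effect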
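Read-out: Nuclear/cytoplasmic beta-catenin signal ratio, % activation | Assay system: Human HeLa cell line | Times: 24 h compound exposure at 37°C, 5% CO2 | Signal: Fluorescence imaging of beta-catenin antibody stain plus DAPI | Dosing: 5 µM primary, 0.02–20 µM confirmation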
MT stabilizer – microtubule stabilizers in HeLa cells, primary screen, imaging, high-content imaging | 200,000 compounds, 0.83% hits | % tubulin-high responders, % at 10 µM | HeLa tubulin immunostaining HCS, 24 h; share of cells brighter than vehicle mean+2SD;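 active means plate Z-score above 3 for both tubulin-high and condensed-nucleus cell shares, with cell loss under 80%, at 10 µM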;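 further: anti alpha tubulin signal scored within the nucleus-defined area of each cell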
ROMK mod – ROMK potassium channel modulators, primary screen, cell-based, thallium flux, MLSMR library | Tet-inducible ROMK, thallium flux fluorescence; actives lie on both sides | ATP-sensitive inward rectifier potassium channel 1 (Homo sapiens), P48048 | 130,000 compounds, 2% hits | B-score at 10 µM | AID 1918, 2009;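 active means signal ratio slope over the read window, or its plate-corrected B-score, at least 3 SD from the plate mean, either direction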;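 further: B-score of the F/F0 ratio slope over 7 to 12 s after thallium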
Target sequence (P48048 whole entry, looked up): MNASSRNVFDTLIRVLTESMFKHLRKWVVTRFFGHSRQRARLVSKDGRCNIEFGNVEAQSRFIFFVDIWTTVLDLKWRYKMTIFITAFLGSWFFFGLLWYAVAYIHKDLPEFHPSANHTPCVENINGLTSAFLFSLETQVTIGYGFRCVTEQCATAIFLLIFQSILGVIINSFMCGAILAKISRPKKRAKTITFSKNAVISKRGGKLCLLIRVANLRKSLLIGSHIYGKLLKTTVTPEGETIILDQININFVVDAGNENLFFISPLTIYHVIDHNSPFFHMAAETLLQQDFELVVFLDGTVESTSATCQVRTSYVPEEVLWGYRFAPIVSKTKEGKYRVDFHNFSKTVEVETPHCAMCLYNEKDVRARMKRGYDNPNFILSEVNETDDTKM
ROMK hit retest – ROMK channel modulator hit retest, confirmation, cell-based, thallium flux, duplicate, resupplied hits. shares compounds with ROMK mod. fluorescence ratio; stronger effect = lower value. normalized thallium flux (F/F0 slope) at 10 µM. 3,000 compounds, 54% hits. AID 1917, 2009;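 active means Flux at 10 µM at least 3 SD below or above vehicle control mean in one or both replicates; inconclusive means no clear call, values can overlap the other calls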
* hit, by the source's call; ? = inconclusive; / = no result shown.

SMILES	bCat nuc transl	MT stabilizer	ROMK mod	ROMK hit retest
COc1cc2cccc(OC)c(=O)c2c(O)c1OC	0	4	0.28	/
Cc1ccc(SC(=O)c2c(C)noc2-c2cc(C)on2)cc1	-1	/	-1.6	/
COC(=O)N/N=C/c1cn(Cc2ccccc2F)c2ccccc12	0	/	-3.4*	0.059*
CCOC(=O)c1c(C)n(C)c2ccc(OC)c(NC(=O)CN3CCCCC3)c12	1	4	-4.1*	0.056*
COc1ccc(S(=O)(=O)N2CCN(Cc3c[nH]c4ccccc34)CC2)cc1	/	2	/	/
COc1ccccc1N(CC(=O)N(CC(C)C)CC(C)C)S(=O)(=O)c1cccs1	5	6	-4.1*	0.067*
NS(=O)(=O)c1ccc(CCNC(=O)CN2CCCCCC2)cc1	-2	3	0.69	/
O=c1nccc(Nc2ccccc2)[nH]1	-3	/	/	/
CCOc1ccc(C2C=C(c3ccc(F)cc3)Nc3ncnn32)cc1 (configuration not stated)	/	3	-0.49	/
CNc1c(N)c(=O)oc2ccccc12	0	1	0.77	/
COc1ccc(C(NC(=O)/C=C/c2ccco2)c2ccc(OC)c(OC)c2)cc1OC	-1	2	-0.12	/
CN(C)c1ccc(-c2nn3c(C4CCCCC4)nnc3s2)cc1	1	2	/	/
Cc1ccc(CNc2cc(-c3nn4c(C)nnc4s3)ccc2C)s1	-1	3	-0.99	/
CCCc1ccc2c(N)c(C#N)sc2n1	1	3	1	/
CCN(CC)c1ccc(CN2CCC(C(=O)NCc3ccc(C)cc3)CC2)cc1	0	1	-1.5	/
COc1ccccc1NS(=O)(=O)c1cc(NC(=O)c2cccs2)ccc1N1CCOCC1	3	/	/	/
Cc1ccc(S(=O)(=O)N2CCC(=O)N(C(COCc3ccc(Cl)c(Cl)c3)Cc3ccccc3)CC2)cc1 (configuration not stated)	/	3	-4.7*	0.061*
CCOc1ccccc1OCC(=O)NC1CCCCC1	-1	2	0.019	/
Cc1ccc(S(=O)(=O)N2CCCCC2)cc1NC(=O)CNCc1ccco1	-2	/	/	/
CCOC(=O)c1ccc(Cl)c(NC(=O)c2cccnc2)c1	-1	2	/	/
COC(=O)c1ccc(/C=C(\C#N)c2nc3ccccc3s2)cc1	1	3	/	/
N#C/C(=N\Nc1cccc2ccccc12)c1nnc2n1CCCCC2	1	5	/	0.059*
Cc1cc(C(=O)OCC(=O)N2c3ccccc3CC2C)c(C)o1 (configuration not stated)	2	1	-1.4	?
ClC1(Cl)CC1CSc1nc2ccccc2[nH]1 (configuration not stated)	1	4	-4.3*	0.085
CCCCOc1ccc(C2CC(=O)N(C)C2=O)cc1 (configuration not stated)	1	3	-0.44	/
SMILES	bCat nuc transl	MT stabilizer	ROMK mod	ROMK hit retest
O=C(NCCc1c[nH]c2ccccc12)/C(=C/c1ccco1)NC(=O)c1ccco1	0	2	2.3*	0.088
CCOC(=O)Cn1nc(-c2ccccc2)c2ccccc2c1=O	-1	2	4.1*	0.081
O=C(N/N=C/c1ccc(Cl)cc1)C1CC12CCC2 (configuration not stated)	2	2	/	/
CCc1oc(C(=O)OC)cc1CSC(=N)N	0	/	/	/
NC(=O)/C(=C/c1ccco1)C(N)=S	-1	/	/	/
O=C(NCc1ccccc1Cl)C1CCN(c2cnccn2)CC1	-2	4	-1.1	/
CC1CC(C)CN(CCCNC(=O)c2csc3c2CCCC3)C1 (configuration not stated)	0	1	-3*	0.064*
CCCN(CCC)CCCNS(=O)(=O)c1cc(Br)cc2c1N(C(C)=O)CC2	-1	4	-0.25	/
O=C(COc1ccc(Cl)cc1[N+](=O)[O-])N/N=C/c1cccs1	-1	7	-1.2	/
CCOc1ccc(CCNS(=O)(=O)c2cnc[nH]2)cc1OCC	0	2	0.75	/
CN(C)c1cccc(NC(=O)c2ccco2)c1	0	3	2.6*	0.077
O=C(Nc1ccc(N2CCCCC2)cc1)c1ccccc1	-2	5	/	/
Cc1ccc(C(=O)COC(=O)c2cn3ccccc3n2)cc1	5	7	0.44	/
COCC(=O)Nc1ccccc1-c1ccccc1	-4	4	0.31	/
Cc1ccc(S(=O)(=O)N2CCC(=O)N(C(COCc3cccc(C)c3)Cc3ccccc3)CC2)cc1 (configuration not stated)	/	2	-1.7	/
COc1ccc2c(c1)C(c1ccc(N3CCOCC3)cc1)=NNC(c1cccnc1)=N2	0	4	0.21	/
CCOC(=O)/C(=C\c1cccnc1)C(=O)c1cc(C(C)=O)c(Nc2ccccc2)s1	-3	1	-3*	0.05*
CCCNC(=O)NS(=O)(=O)c1ccc(Cl)cc1	-5	3	/	/
Cc1ccsc1/C=N\NC(=O)c1n[nH]c2c1CCC2	27	25*	/	/
COc1ccc(N(C(=O)c2ccco2)S(=O)(=O)c2ccccc2)cc1	/	1	0.019	/
CSc1c(CC(=O)Nc2ccccc2C(F)(F)F)n(Cc2ccccc2)c2ccccc12	0	10	/	/
OC(COc1ccc(CNCc2cccnc2)cc1)CN1CCc2ccccc2C1 (configuration not stated)	2	2	-0.81	/
Cc1cccc(-n2ncc3c(NCc4cccnc4)ncnc32)c1	-1	/	/	/
CCCc1cc(C(=O)Nc2ccccc2SC)no1	0	3	/	?
CC(=O)NCCc1nc2ccccc2n1CCOc1cccc(C)c1	0	/	0.081	/
SMILES	bCat nuc transl	MT stabilizer	ROMK mod	ROMK hit retest
COc1ccc(C(C[N+](=O)[O-])C2(c3ccc(OC)c(OC)c3)C(=O)c3ccccc3C2=O)cc1 (configuration not stated)	0	4	-5.1*	?
Cc1onc(-c2c(F)cccc2Cl)c1C(=O)Nc1nc2c(s1)CCCC2	-2	5	0.043	/
Cc1cnc(NC(=O)c2c(-c3ccccc3)noc2C)s1	0	/	/	/
COc1ccc(C(=O)Cn2nnc(-c3ccccc3NC(=O)C(F)(F)F)n2)cc1	-2	2	2*	0.073
CC1CN(C(=O)COC(=O)c2ccc(N(C)C)cc2)CC(C)O1 (configuration not stated)	-6	2	0.47	/
O=C1N/C(=C\c2nc3ccccc3s2)c2ccccc21	-4	/	/	/
Cc1csc(NC(=O)CSc2ccccc2F)n1	0	4	-2	/
CCOc1ccc2c(c1)/C(=N/N1C(=O)c3ccccc3C1=O)C(=O)N2	0	3	/	/
